Experimental data taken from ChEMBL document CHEMBL6134765, “Rapid identification of novel indolylarylsulfone derivatives as potent HIV-1 NNRTIs via miniaturized CuAAC click-chemistry-based combinatorial libraries” (RSC Med Chem, 2025).

Experiments:
[1] = target: Human immunodeficiency virus type 1 reverse transcriptase (Human immunodeficiency virus 1) (UniProt Q72547); assay: Inhibition of recombinant HIV-1 reverse transcriptase at 0.66 mM incubated for 1 hr by ELISA relative to control
In short: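 Each library compound was tested directly as the crude click mixture (diluted in DMSO to 2 mM per well) against HIV-1 RT at 0.66 mM, using an ELISA-based RT kit following the kit protocol. Blank controls held DMSO, TBTA, CuSO4·5H2O and sodium ascorbate. Inhibition is expressed as a percentage.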

[2] = test system: Human immunodeficiency virus 1; assay: Antiviral activity against wild-type HIV-1 IIIB infected in human MT4 cells incubated for 5 days by spectrophometry based MTT assay; assay type: functional, organism-based; conditions: Human immunodeficiency virus 1, IIIB, MT4, 120 h
In short: (§1)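 MTT protection assay in MT-4 cells infected with HIV-1 IIIB or HIV-2 ROD. EC50 is the compound concentration giving 50% protection of the cultures against virus-induced cytotoxicity.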

[3] = Cytotoxicity against human MT4 cells assessed as reduction in cell viability incubated for 5 days by MTT assay; assay type: toxicity, cell-based; conditions: time 5 day
In short: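 Mock-infected MT-4 cultures were read by MTT for cell viability. CC50 is the concentration that reduces viability by 50%.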

[4] = Selectivity index, ratio of CC50 for cytotoxicity against human MT4 cells to EC50 for antiviral activity against wild-type HIV-1 IIIB infected in human MT4 cells; assay type: toxicity, cell-based; conditions: read-out: Ratio CC50/EC50
In short: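 Selectivity index is calculated as CC50 (mock-infected MT-4, MTT) divided by EC50 (HIV-1 IIIB protection of MT-4, MTT).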

[5] = test system: Human immunodeficiency virus 1; assay: Antiviral activity against HIV-1 harboring Y181C mutant infected in human MT4 cells assessed as inhibition of virus induced cytotoxicity incubated for 5 days by spectrophometry based MTT assay; assay type: functional, organism-based; conditions: Human immunodeficiency virus 1, MT4, 120 h
In short: (§2)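 MT-4 cells (from Dr. N. Yamamoto, Yamaguchi University) infected with single-mutant (L100I, K103N, Y181C, Y188L, E138K) or double-mutant (F227L/V106A; RES056 = K103N/Y181C) HIV-1 strains. Protection against virus-induced cytotoxicity was read by the MTT method. EC50 is the concentration giving 50% protection of the cell cultures.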

[6] = test system: Human immunodeficiency virus 1; assay: Antiviral activity against HIV-1 harboring E138K mutant infected in human MT4 cells assessed as inhibition of virus induced cytotoxicity incubated for 5 days by spectrophometry based MTT assay; assay type: functional, organism-based; conditions: Human immunodeficiency virus 1, MT4, 120 h; in short: as §2
[7] = test system: Human immunodeficiency virus 1; assay: Antiviral activity against HIV-1 harboring L100I mutant infected in human MT4 cells assessed as inhibition of virus induced cytotoxicity incubated for 5 days by spectrophometry based MTT assay; assay type: functional, organism-based; conditions: Human immunodeficiency virus 1, MT4, 120 h; in short: as §2
[8] = test system: Human immunodeficiency virus 2; assay: Antiviral activity against HIV-2 ROD infected in human MT4 cells incubated for 5 days by spectrophotometry based MTT assay; assay type: functional, organism-based; conditions: Human immunodeficiency virus 2, ROD, MT4, 120 h; in short: as §1
[9] = test system: Human immunodeficiency virus 1; assay: Antiviral activity against HIV-1 harboring F227L/V106A double mutant infected in human MT4 cells assessed as inhibition of virus induced cytotoxicity incubated for 5 days by spectrophometry based MTT assay; assay type: functional, organism-based; conditions: Human immunodeficiency virus 1, MT4, 120 h; in short: as §2
[10] = test system: Human immunodeficiency virus 1; assay: Antiviral activity against HIV-1 harboring RES056 mutant infected in human MT4 cells assessed as inhibition of virus induced cytotoxicity incubated for 5 days by spectrophometry based MTT assay; assay type: functional, organism-based; conditions: Human immunodeficiency virus 1, MT4, 120 h; in short: as §2
[11] = test system: Human immunodeficiency virus 1; assay: Antiviral activity against HIV-1 harboring Y188L mutant infected in human MT4 cells assessed as inhibition of virus induced cytotoxicity incubated for 5 days by spectrophometry based MTT assay; assay type: functional, organism-based; conditions: Human immunodeficiency virus 1, MT4, 120 h; in short: as §2
[12] = test system: Human immunodeficiency virus 1; assay: Antiviral activity against HIV-1 harboring K103N mutant infected in human MT4 cells assessed as inhibition of virus induced cytotoxicity incubated for 5 days by spectrophometry based MTT assay; assay type: functional, organism-based; conditions: Human immunodeficiency virus 1, MT4, 120 h; in short: as §2

SMILES: Cc1cc(C)cc(S(=O)(=O)c2c(C(=O)NCc3cn(-c4cc5ccccc5s4)nn3)[nH]c3ccc(Cl)cc23)c1
- inhibition [1]: < 85%

SMILES: COC(=O)c1cccc(-n2cc(CNC(=O)c3[nH]c4ccc(Cl)cc4c3S(=O)(=O)c3cc(C)cc(C)c3)nn2)c1
- inhibition [1]: < 85%

SMILES: COC(=O)CCCn1cc(CNC(=O)c2[nH]c3ccc(Cl)cc3c2S(=O)(=O)c2cc(C)cc(C)c2)nn1
- EC50 [2]: 35 nM
- inhibition [1]: > 85%
- CC50 at 120 h [3]: 206000 nM
- selectivity ratio [4]: 5810
- EC50 [5]: 580 nM
- EC50 [6]: 50 nM
- EC50 [7]: 270 nM
- EC50 [8]: > 206000 nM
- EC50 [9]: 1660 nM
- EC50 [10]: > 206000 nM
- EC50 [11]: 9040 nM
- EC50 [12]: 510 nM

SMILES: Cc1cc(C)cc(S(=O)(=O)c2c(C(=O)NCc3cn(-c4ccc(C(=O)O)cc4)nn3)[nH]c3ccc(Cl)cc23)c1
- inhibition [1]: < 85%

SMILES: Cc1cccc(Cn2cc(CNC(=O)c3[nH]c4ccc(Cl)cc4c3S(=O)(=O)c3cc(C)cc(C)c3)nn2)c1
- inhibition [1]: < 85%

SMILES: Cc1cc(C)cc(S(=O)(=O)c2c(C(=O)NCc3cn(Cc4cccc(C#N)c4)nn3)[nH]c3ccc(Cl)cc23)c1
- EC50 [2]: 62 nM
- inhibition [1]: > 85%
- CC50 at 120 h [3]: 166000 nM
- selectivity ratio [4]: 2680
- EC50 [5]: 1100 nM
- EC50 [6]: 350 nM
- EC50 [7]: 340 nM
- EC50 [8]: > 166000 nM
- EC50 [9]: 2960 nM
- EC50 [10]: > 166000 nM
- EC50 [11]: > 35300 nM
- EC50 [12]: 1240 nM

SMILES: Cc1cc(C)cc(S(=O)(=O)c2c(C(=O)NCc3cn(Cc4cccc([N+](=O)[O-])c4)nn3)[nH]c3ccc(Cl)cc23)c1
- EC50 [2]: 230 nM
- inhibition [1]: > 85%
- CC50 at 120 h [3]: > 216000 nM
- selectivity ratio [4]: > 939
- EC50 [5]: 3040 nM
- EC50 [6]: 1300 nM
- EC50 [7]: 1900 nM
- EC50 [8]: > 216000 nM
- EC50 [9]: 9410 nM
- EC50 [10]: > 216000 nM
- EC50 [11]: 152000 nM
- EC50 [12]: 2840 nM

SMILES: Cc1cc(C)cc(S(=O)(=O)c2c(C(=O)NCc3cn(Cc4ccc(S(N)(=O)=O)cc4)nn3)[nH]c3ccc(Cl)cc23)c1
- inhibition [1]: < 85%

SMILES: Cc1cc(C)cc(S(=O)(=O)c2c(C(=O)NCc3cn(Cc4ccc(Cl)cc4)nn3)[nH]c3ccc(Cl)cc23)c1
- inhibition [1]: < 85%

SMILES: CCOC(=O)Cn1cc(CNC(=O)c2[nH]c3ccc(Cl)cc3c2S(=O)(=O)c2cc(C)cc(C)c2)nn1
- EC50 [2]: 32 nM
- inhibition [1]: > 85%
- CC50 at 120 h [3]: > 236000 nM
- selectivity ratio [4]: > 7330
- EC50 [5]: 630 nM
- EC50 [6]: 100 nM
- EC50 [7]: 170 nM
- EC50 [8]: 226000 nM
- EC50 [9]: 1700 nM
- EC50 [10]: 204000 nM
- EC50 [11]: 33400 nM
- EC50 [12]: 340 nM

SMILES: Cc1cc(C)cc(S(=O)(=O)c2c(C(=O)NCc3cn(Cc4ccc(C(N)=O)cc4)nn3)[nH]c3ccc(Cl)cc23)c1
- inhibition [1]: < 85%

SMILES: Cc1cc(C)cc(S(=O)(=O)c2c(C(=O)NCc3cn(CC(=O)Nc4ccccc4)nn3)[nH]c3ccc(Cl)cc23)c1
- inhibition [1]: < 85%

SMILES: Cc1cc(C)cc(S(=O)(=O)c2c(C(=O)NCc3cn([C@H]4C[C@H](n5cc(C)c(=O)[nH]c5=O)O[C@@H]4CO)nn3)[nH]c3ccc(Cl)cc23)c1 (single isomer, unassigned)
- inhibition [1]: < 85%

SMILES: Cc1cc(C)cc(S(=O)(=O)c2c(C(=O)NCc3cn(Cc4ccc5ccccc5c4)nn3)[nH]c3ccc(Cl)cc23)c1
- inhibition [1]: < 85%

SMILES: Cc1cc(C)cc(S(=O)(=O)c2c(C(=O)NCc3cn(CC(=O)NC4CC4)nn3)[nH]c3ccc(Cl)cc23)c1
- inhibition [1]: < 85%

SMILES: COc1cccc(Cn2cc(CNC(=O)c3[nH]c4ccc(Cl)cc4c3S(=O)(=O)c3cc(C)cc(C)c3)nn2)c1
- inhibition [1]: < 85%

SMILES: Cc1cn([C@H]2C[C@H](N=[N+]=[N-])[C@@H](CO)O2)c(=O)[nH]c1=O [ZIDOVUDINE]
- EC50 [2]: 19 nM
- CC50 at 120 h [3]: > 7480 nM
- selectivity ratio [4]: > 397
- EC50 [9]: 9 nM
- EC50 [10]: 2 nM

SMILES: Cc1cc(C)cc(S(=O)(=O)c2c(C(=O)NCc3cn(Cc4cccc(Cl)c4)nn3)[nH]c3ccc(Cl)cc23)c1
- inhibition [1]: < 85%

SMILES: Cc1cc(C)cc(S(=O)(=O)c2c(C(=O)NCc3cn(CC(=O)N4CCOCC4)nn3)[nH]c3ccc(Cl)cc23)c1
- inhibition [1]: < 85%

SMILES: Cc1cc(C)cc(S(=O)(=O)c2c(C(=O)NCc3cn(-c4ccc5c(c4)OCO5)nn3)[nH]c3ccc(Cl)cc23)c1
- inhibition [1]: < 85%
